Data as given in ChEMBL document CHEMBL1938293, “Molecular drug-organiser: synthesis, characterization and biological evaluation of penicillin V and/or nalidixic acid calixarene-based podands” (2011).
Calls of active or inactive are those of the source. The calls are words filed in the database; no cut-off is given here.

Experiments:
Staphylococcus aureus [1] = experiment: Antibacterial activity against Staphylococcus aureus ATCC 29213 at 2.83 mg/mL after 24 hrs by disk diffusion assay; format: functional, organism-based
Method in brief: (§1)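 Disk diffusion on Mueller–Hinton agar per CLSI recommendations. Sterile 6 mm cellulose disks were impregnated with 20 μL of the DMSO solution at the stated concentration. Plates were incubated at 37 °C and growth-inhibition zone diameters were read at 24 h. Disks carrying DMSO alone served as solvent control.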

Enterococcus faecalis [2] = experiment: Antibacterial activity against Enterococcus faecalis ATCC 29212 at 2.83 mg/mL after 24 hrs by disk diffusion assay; format: functional, organism-based; method in brief: as §1
Escherichia coli [3] = experiment: Antibacterial activity against Escherichia coli ATCC 25922 at 2.83 mg/mL after 24 hrs by disk diffusion assay; format: functional, organism-based; method in brief: as §1
Staphylococcus aureus [4] = experiment: Antibacterial activity against Staphylococcus aureus ATCC 25923 at 2.83 mg/mL after 24 hrs by disk diffusion assay; format: functional, organism-based; method in brief: as §1
Enterococcus faecalis [5] = experiment: Antibacterial activity against Enterococcus faecalis ATCC 29212 at 1.25 mg/mL after 24 hrs by disk diffusion assay; format: functional, organism-based; method in brief: as §1
Pseudomonas aeruginosa [6] = experiment: Antibacterial activity against Pseudomonas aeruginosa ATCC 27853 at 2.83 mg/mL after 24 hrs by disk diffusion assay; format: functional, organism-based; method in brief: as §1
Staphylococcus aureus [7] = experiment: Antibacterial activity against Staphylococcus aureus ATCC 25923 at 1.25 mg/mL after 24 hrs by disk diffusion assay; format: functional, organism-based; method in brief: as §1
Staphylococcus aureus [8] = experiment: Antibacterial activity against Staphylococcus aureus ATCC 29213 at 1.25 mg/mL after 24 hrs by disk diffusion assay; format: functional, organism-based; method in brief: as §1
Enterococcus faecalis [9] = experiment: Antibacterial activity against Enterococcus faecalis ATCC 29212 at 1.88 mg/mL after 24 hrs by disk diffusion assay; format: functional, organism-based
Method in brief: (§2)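 Disk diffusion on Mueller–Hinton agar, run per CLSI recommendations. Sterile 6 mm cellulose disks each carried 20 μL of a DMSO solution. Reference drugs were dosed to equal the maximum amount releasable from the calixarene podands. Disks with DMSO alone served as solvent controls. Plates were incubated at 37 °C, and growth-inhibition zone diameter (mm) was read at 24 h.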

Staphylococcus aureus [10] = experiment: Antibacterial activity against Staphylococcus aureus ATCC 25923 at 1.88 mg/mL after 24 hrs by disk diffusion assay; format: functional, organism-based; method in brief: as §2
Staphylococcus aureus [11] = experiment: Antibacterial activity against Staphylococcus aureus ATCC 29213 at 1.88 mg/mL after 24 hrs by disk diffusion assay; format: functional, organism-based; method in brief: as §2
Pseudomonas aeruginosa [12] = experiment: Antibacterial activity against Pseudomonas aeruginosa ATCC 27853 at 1.88 mg/mL after 24 hrs by disk diffusion assay; format: functional, organism-based; method in brief: as §2
Escherichia coli [13] = experiment: Antibacterial activity against Escherichia coli ATCC 25922 at 1.88 mg/mL after 24 hrs by disk diffusion assay; format: functional, organism-based; method in brief: as §2
Enterococcus faecalis [14] = experiment: Antibacterial activity against Enterococcus faecalis ATCC 29212 at 3.25 mg/mL after 24 hrs by disk diffusion assay; format: functional, organism-based; method in brief: as §1
Staphylococcus aureus [15] = experiment: Antibacterial activity against Staphylococcus aureus ATCC 29213 at 3.25 mg/mL after 24 hrs by disk diffusion assay; format: functional, organism-based; method in brief: as §1
Pseudomonas aeruginosa [16] = experiment: Antibacterial activity against Pseudomonas aeruginosa ATCC 27853 at 3.25 mg/mL after 24 hrs by disk diffusion assay; format: functional, organism-based; method in brief: as §1
Staphylococcus aureus [17] = experiment: Antibacterial activity against Staphylococcus aureus ATCC 25923 at 3.25 mg/mL after 24 hrs by disk diffusion assay; format: functional, organism-based; method in brief: as §1
Escherichia coli [18] = experiment: Antibacterial activity against Escherichia coli ATCC 25922 at 3.25 mg/mL after 24 hrs by disk diffusion assay; format: functional, organism-based; method in brief: as §1
Staphylococcus aureus [19] = experiment: Antibacterial activity against Staphylococcus aureus ATCC 25923 at 10 mg/mL freshly prepared compound after 24 hrs by disk diffusion assay; format: functional; method in brief: as §1
Staphylococcus aureus [20] = experiment: Antibacterial activity against Staphylococcus aureus ATCC 29213 at 10 mg/mL after 24 hrs by disk diffusion assay; format: functional, organism-based; method in brief: as §1
Staphylococcus aureus [21] = experiment: Antibacterial activity against Staphylococcus aureus ATCC 25923 at 10 mg/mL after 24 hrs by disk diffusion assay; format: functional; conditions: ATCC 25923, 24 h, read-out: DIZ; method in brief: as §1
Enterococcus faecalis [22] = experiment: Antibacterial activity against Enterococcus faecalis ATCC 29212 at 10 mg/mL after 24 hrs by disk diffusion assay; format: functional, organism-based; method in brief: as §1
Escherichia coli [23] = experiment: Antibacterial activity against Escherichia coli ATCC 25922 at 10 mg/mL after 24 hrs by disk diffusion assay; format: functional, organism-based; method in brief: as §1
Staphylococcus aureus [24] = experiment: Antibacterial activity against Staphylococcus aureus ATCC 25923 at 10 mg/mL 1 month old compound stored at 4 degree C after 24 hrs by disk diffusion assay; format: functional; conditions: ATCC 25923, 24 h, read-out: DIZ
Method in brief: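 Disk diffusion on Mueller–Hinton agar per CLSI recommendations. The DMSO solution had been stored 1 month at 4 °C before use and was compared with a freshly prepared solution. Sterile 6 mm cellulose disks were impregnated with 20 μL. Plates were incubated at 37 °C and inhibition zone diameter was read at 24 h.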

Enterococcus faecalis [25] = experiment: Antibacterial activity against Enterococcus faecalis ATCC 29212 at 2.53 mg/mL after 24 hrs by disk diffusion assay; format: functional, organism-based; method in brief: as §1
Staphylococcus aureus [26] = experiment: Antibacterial activity against Staphylococcus aureus ATCC 25923 at 2.53 mg/mL after 24 hrs by disk diffusion assay; format: functional, organism-based; method in brief: as §1
Staphylococcus aureus [27] = experiment: Antibacterial activity against Staphylococcus aureus ATCC 29213 at 2.53 mg/mL after 24 hrs by disk diffusion assay; format: functional, organism-based; method in brief: as §1
Staphylococcus aureus [28] = experiment: Antibacterial activity against Staphylococcus aureus ATCC 29213 at 5.8 mg/mL after 24 hrs by disk diffusion assay; format: functional, organism-based; method in brief: as §1
Enterococcus faecalis [29] = experiment: Antibacterial activity against Enterococcus faecalis ATCC 29212 at 5.8 mg/mL after 24 hrs by disk diffusion assay; format: functional, organism-based; method in brief: as §1
Staphylococcus aureus [30] = experiment: Antibacterial activity against Staphylococcus aureus ATCC 25923 at 5.8 mg/mL after 24 hrs by disk diffusion assay; format: functional, organism-based; method in brief: as §1
Escherichia coli [31] = experiment: Antibacterial activity against Escherichia coli ATCC 25922 at 5.8 mg/mL after 24 hrs by disk diffusion assay; format: functional, organism-based; method in brief: as §1
Pseudomonas aeruginosa [32] = experiment: Antibacterial activity against Pseudomonas aeruginosa ATCC 27853 at 2.53 mg/mL after 24 hrs by disk diffusion assay; format: functional, organism-based; method in brief: as §1
Escherichia coli [33] = experiment: Antibacterial activity against Escherichia coli ATCC 25922 at 2.53 mg/mL after 24 hrs by disk diffusion assay; format: functional, organism-based; method in brief: as §1
Pseudomonas aeruginosa [34] = experiment: Antibacterial activity against Pseudomonas aeruginosa ATCC 27853 at 5 mg/mL after 24 hrs by disk diffusion assay; format: functional, organism-based; method in brief: as §1
Enterococcus faecalis [35] = experiment: Antibacterial activity against Enterococcus faecalis ATCC 29212 at 5 mg/mL after 24 hrs by disk diffusion assay; format: functional, organism-based; method in brief: as §1
Staphylococcus aureus [36] = experiment: Antibacterial activity against Staphylococcus aureus ATCC 25923 at 5 mg/mL after 24 hrs by disk diffusion assay; format: functional, organism-based; method in brief: as §1
Escherichia coli [37] = experiment: Antibacterial activity against Escherichia coli ATCC 25922 at 5 mg/mL after 24 hrs by disk diffusion assay; format: functional, organism-based; method in brief: as §1
Staphylococcus aureus [38] = experiment: Antibacterial activity against Staphylococcus aureus ATCC 29213 at 5 mg/mL after 24 hrs by disk diffusion assay; format: functional, organism-based; method in brief: as §1

CC1(C)S[C@@H]2[C@H](NC(=O)COc3ccccc3)C(=O)N2[C@H]1C(=O)O
Activity (Staphylococcus aureus [1]): Active
Activity (Enterococcus faecalis [2]): inactive
Activity (Escherichia coli [3]): inactive
Activity (Staphylococcus aureus [4]): Active
Activity (Enterococcus faecalis [5]): Active
Activity (Pseudomonas aeruginosa [6]): inactive
Activity (Staphylococcus aureus [7]): Active
Activity (Staphylococcus aureus [8]): Active

CCn1cc(C(=O)O)c(=O)c2ccc(C)nc21
Activity (Enterococcus faecalis [9]): inactive
Activity (Staphylococcus aureus [10]): Active
Activity (Staphylococcus aureus [11]): Active
Activity (Pseudomonas aeruginosa [12]): inactive
Activity (Escherichia coli [13]): Active

CC(C)(C)c1cc2c(O)c(c1)Cc1cc(C(C)(C)C)cc(c1OCCCO)Cc1cc(C(C)(C)C)cc(c1O)Cc1cc(C(C)(C)C)cc(c1OCCCO)C2
Activity (Enterococcus faecalis [14]): inactive
Activity (Staphylococcus aureus [15]): inactive
Activity (Pseudomonas aeruginosa [16]): inactive
Activity (Staphylococcus aureus [17]): inactive
Activity (Escherichia coli [18]): inactive

CCn1cc(C(=O)OCCCOc2c3cc(C(C)(C)C)cc2Cc2cc(C(C)(C)C)cc(c2O)Cc2cc(C(C)(C)C)cc(c2OCCCOC(=O)[C@@H]2N4C(=O)[C@@H](NC(=O)COc5ccccc5)[C@H]4SC2(C)C)Cc2cc(C(C)(C)C)cc(c2O)C3)c(=O)c2ccc(C)nc21
diameter of the inhibition zone (DIZ) (Staphylococcus aureus [19]): 30 mm
Activity (Staphylococcus aureus [20]): inactive
zone of inhibition at 10000 µg/mL (Staphylococcus aureus [21]): 31.5 mm
Activity (Enterococcus faecalis [22]): inactive
Activity (Escherichia coli [23]): inactive
zone of inhibition at 10000 µg/mL (Staphylococcus aureus [24]): 35 mm

CC(C)(C)c1cc2c(O)c(c1)Cc1cc(C(C)(C)C)cc(c1OCCCOC(=O)[C@@H]1N3C(=O)[C@@H](NC(=O)COc4ccccc4)[C@H]3SC1(C)C)Cc1cc(C(C)(C)C)cc(c1O)Cc1cc(C(C)(C)C)cc(c1OCCCOC(=O)[C@@H]1N3C(=O)[C@@H](NC(=O)COc4ccccc4)[C@H]3SC1(C)C)C2
Activity (Enterococcus faecalis [25]): inactive
Activity (Staphylococcus aureus [26]): inactive
Activity (Staphylococcus aureus [27]): inactive
Activity (Staphylococcus aureus [28]): inactive
Activity (Enterococcus faecalis [29]): inactive
Activity (Staphylococcus aureus [30]): Active
Activity (Escherichia coli [31]): inactive
Activity (Pseudomonas aeruginosa [32]): inactive
Activity (Escherichia coli [33]): inactive

CCn1cc(C(=O)OCCCOc2c3cc(C(C)(C)C)cc2Cc2cc(C(C)(C)C)cc(c2O)Cc2cc(C(C)(C)C)cc(c2OCCCOC(=O)c2cn(CC)c4nc(C)ccc4c2=O)Cc2cc(C(C)(C)C)cc(c2O)C3)c(=O)c2ccc(C)nc21
Activity (Pseudomonas aeruginosa [34]): inactive
Activity (Enterococcus faecalis [35]): inactive
Activity (Staphylococcus aureus [36]): inactive
Activity (Escherichia coli [37]): inactive
Activity (Staphylococcus aureus [38]): inactive
